# Data as given in article PMC11094421 (Clinical Cancer Research, 2024).
# Experiments:
# [1] = Treatment-emergent adverse events, first-in-human dose-escalation study; format: in vivo
# How it was run: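 Safety set comprised all patients given ≥1 dose (N = 55; 5–270 mg, QD or BID schedules). TEAEs were counted from the first dose until 30 days after the last. Baseline was the last value before the first dose.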
# [2] = tested on: ATM^mut non–small cell lung cancer (NSCLC) xenograft model; details: monotherapy; Supplementary Fig. S1; cited from earlier work
# [3] = tested on: circulating tumor DNA; assay: Molecular response in plasma ctDNA; format: in vivo, human
# [4] = tested on: immune cell subsets; assay: Immunophenotyping of whole blood by flow cytometry; format: in vivo, human; details: doses ≥130 mg, on-treatment period; full recovery during treatment breaks
# [5] = Noncompartmental PK of tuvusertib in plasma; format: in vivo, human
# [6] = Dose-limiting toxicities, MTD and RDE; format: in vivo, human
# How it was run: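 Patients with metastatic or locally advanced unresectable solid tumors received test compound alone, fasting, QD from 5 mg upward, plus 2 weeks on/1 week off and 150 mg BID 4 days on/3 days off schedules. The DLT window was 21 days with a 30% target DLT rate. A Bayesian 2-parameter logistic model with overdose control and a schedule covariate gave posterior DLT probabilities (mean, percentiles). Analysis set N = 52.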
# [7] = tested on: ARID1A^mut gastric cancer xenograft model; details: monotherapy; Supplementary Fig. S1; cited from earlier work
# [8] = tested on: patients with advanced solid tumors; assay: Objective response according to RECIST v1.1; format: in vivo, human
# How it was run: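 Investigator-assessed objective response per RECIST v1.1, based on change in the sum of longest diameters of target lesions. Patients received the test compound once or twice daily on continuous or intermittent schedules.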
# [9] = tested on: xenograft models of BRCA^mut high-grade serous ovarian cancer; details: monotherapy and combination with niraparib; cited from earlier work
# [10] = lartesertib, niraparib, cisplatin, gemcitabine, irinotecan; preclinical; cited from earlier work
smiles,measurement,setting,value
Cn1cncc1-c1c(F)cncc1NC(=O)c1c(N)nn2cc(F)cnc12 [Tuvusertib],Anemia TEAE,"[1]; Any grade, all doses, N = 55",39 (71) n (%)
same,Constipation TEAE,"[1]; Any grade, all doses, N = 55",13 (24) n (%)
same,Fatigue TEAE,"[1]; Any grade, all doses, N = 55",22 (40.0) n (%)
same,Nausea TEAE,"[1]; Any grade, all doses, N = 55",34 (62) n (%)
same,Vomiting TEAE,"[1]; Any grade, all doses, N = 55",21 (38) n (%)
same,Anemia TEAE,"[1]; Grade ≥3, all doses, N = 55",20 (36) n (%)
same,Constipation TEAE,"[1]; Grade ≥3, all doses, N = 55",0 n (%)
same,Fatigue TEAE,"[1]; Grade ≥3, all doses, N = 55",1 (2) n (%)
same,Nausea TEAE,"[1]; Grade ≥3, all doses, N = 55",0 n (%)
same,Vomiting TEAE,"[1]; Grade ≥3, all doses, N = 55",3 (6) n (%)
same,treatment-related AE anemia,[1]; across all dose levels,67%
same,treatment-related AE fatigue,[1]; across all dose levels,38%
same,treatment-related AE vomiting,[1]; across all dose levels,33%
same,TEAEs assessed as related to tuvusertib,[1]; all doses,87%
same,"abnormal ECG readings, vital signs, high-grade laboratory abnormalities",[1]; all doses,"No clinically significant abnormal ECG readings, vital signs or high-grade laboratory abnormalities were observed"
same,patients who experienced at least one TEAE,[1]; all doses,95%
same,Any grade ≥3 TEAE,"[1]; all doses, N = 55",26 (47) n (%)
same,Any serious TEAE,"[1]; all doses, N = 55",15 (27) n (%)
same,Grade ≥3 TEAE related to tuvusertib,"[1]; all doses, N = 55",19 (35) n (%)
same,Serious TEAE related to tuvusertib,"[1]; all doses, N = 55",3 (6) n (%)
same,TEAE leading to permanent tuvusertib discontinuation,"[1]; all doses, N = 55",3 (6) n (%)
same,TEAE leading to temporary tuvusertib discontinuation,"[1]; all doses, N = 55",26 (47) n (%)
same,TEAEs related to tuvusertib,"[1]; all doses, N = 55",48 (87) n (%)
same,Any TEAE,"[1]; all doses, N = 55, safety analysis set",52 (95) n (%)
same,constipation TEAE of any grade,[1]; at the MTD (n = 11),36%
same,nausea TEAE of any grade,[1]; at the MTD (n = 11),55%
same,vomiting TEAE of any grade,[1]; at the MTD (n = 11),36%
same,grade ≥3 TEAE anemia,[1]; at the RDE,none seen
same,nausea TEAE of any grade,[1]; at the RDE (n = 7),71%
same,anemia TEAE of any grade,[1]; overall,71%
same,fatigue TEAE of any grade,[1]; overall,40%
same,grade ≥3 TEAE lymphocyte count decreased,[1]; overall,7%
same,grade ≥3 TEAE neutrophil count decreased,[1]; overall,7%
same,nausea TEAE of any grade,[1]; overall,62%
same,grade ≥3 TEAE anemia,"[1]; overall, majority at doses ≥ MTD",36%
same,Grade ≥4 platelet count decreased,[1]; reported at dose levels exceeding the MTD,4%
same,antitumor activity,[2],antitumor activity as monotherapy
same,Complete MRs for any mutations,[3]; ARID1A,2/8
same,Complete MRs for any mutations,[3]; ATRX,2/5
same,Complete MRs for any mutations,[3]; BRCA1/2,2/11
same,Complete MRs for any mutations,[3]; DAXX,2/3
same,MRs by tumor type,"[3]; breast cancer, 1/3",33%
same,MRs by tumor type,"[3]; other tumor types, 4/21",19%
same,MRs by tumor type,"[3]; ovarian cancer, 5/10",50%
same,MRs observed (patients),"[3]; patients treated with more than 130 mg QD, 14/37",38%
same,patients showing a reduction in sum of tumor diameter,"[3]; patients with MRs, 7/14",50%
same,patients showing a reduction in sum of tumor diameter,"[3]; patients without MRs, 8/33",24%
same,MRs observed (patients),[3]; the 10 patients who received lower doses,none
same,monocytes and NK cell subsets,[4],Transient decreases
same,dose proportionality of exposure,[5]; 5 to 270 mg,approximately dose proportional up to 180 mg QD and slightly more than proportional at higher doses
same,PK steady-state conditions achieved,[5]; cycle 1,≤ 8 days
same,half-life,"[5]; human, plasma, oral",1.2 to 5.6 h
same,Tmax,"[5]; human, plasma, po",0.5 to 3.5 h
same,DLT anemia requiring blood transfusion,[6]; 130 mg QD,1/8
same,DLT anemia requiring blood transfusion,[6]; 150 mg BID 4 days on/3 days off,3/4
same,DLT anemia requiring blood transfusion,[6]; 180 mg QD,3/10
same,median estimated DLT probability,[6]; 180 mg QD continuously,23%
same,upper boundary of the one-sided 95% credible interval of DLT probability,[6]; 180 mg QD continuously,37%
same,DLT anemia requiring blood transfusion,[6]; 220 mg QD 2 weeks on/1 week off,2/6
same,DLT anemia requiring blood transfusion,[6]; 270 mg QD,1/4
same,DLT upper gastrointestinal hemorrhage and decreased platelet counts (one each),[6]; 270 mg QD,2/4
same,patients who experienced DLTs,"[6]; as assessed by the SMC, observation period 21 days",Eleven
same,median estimated DLT probability,"[6]; intermittent 2 weeks on/1 week off schedule, no MTD formally established",< 20%
same,DLTs that were events of anemia requiring blood transfusion,[6]; of eleven patients with DLTs,10
same,antitumor activity,[7],antitumor activity as monotherapy
same,patients with stable disease (RECIST v1.1),"[8]; 15 patients, all doses",27%
same,duration of disease stabilization,"[8]; patient with unconfirmed partial response, 150 mg BID 4 days on/3 days off",9 months
same,antitumor activity,[9],antitumor activity as monotherapy and in combination with the PARP inhibitor niraparib
same,synergy with other DDR-targeting treatments and DNA-damaging agents,[10],pronounced synergy
